# HSF1 inhib: HSF1 inhibitors in luciferase reporter cells, primary screen, cell-based, NIH3T3, luminescence. 300,000 tested, 0.77% active. AID 2098, 2009. NIH3T3-HGL HSE-luciferase, MG132-induced, luminescence 8 h; active compounds read low. activity change, negative = inhibition, % at 7.5 µM (by protocol);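 active = more than half of replicate wells show activity change below -50%, luminescence cut by over half; inconclusive = some wells, but at most half, below -50%; inactive = no replicate well below -50%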;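 note: luciferase reports HSF-1 transcriptional activity via heat shock element; 0% = median of DMSO wells and -100% = zero luminescence signal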
# GPR7 antag: GPR7 receptor antagonists, primary screen, cell-based, fluorescence, single concentration. Neuropeptides B/W receptor type 1 (Homo sapiens), P48145. GPR7-expressing cells, fluorescence antagonist assay. inhibition, % at 4.4 µM. 290,000 tested, 1.1% active. AID 1861, 2009; in the data active = inhibition above about 16%, passing the limit was not always enough;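 note: cells stimulated with the agonist NPW; 0% = agonist with vehicle and 100% = vehicle without agonist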
# Target sequence (P48145 whole entry, looked up): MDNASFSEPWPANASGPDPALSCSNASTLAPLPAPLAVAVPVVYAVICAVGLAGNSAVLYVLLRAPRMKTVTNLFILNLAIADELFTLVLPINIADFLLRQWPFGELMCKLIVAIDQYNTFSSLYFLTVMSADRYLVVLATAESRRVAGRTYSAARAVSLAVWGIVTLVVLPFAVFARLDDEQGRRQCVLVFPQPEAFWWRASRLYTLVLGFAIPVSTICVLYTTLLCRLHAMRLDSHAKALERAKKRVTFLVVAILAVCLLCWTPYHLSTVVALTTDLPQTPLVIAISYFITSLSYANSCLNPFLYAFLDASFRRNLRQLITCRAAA
# 697 NFkB inh: inhibitors of PMA/ionomycin-induced NF-kB reporter, 697 cells, primary screen, B-cell NF-kB inhibitor project, cell-based, luminescence, uHTS; 697 B-cell NF-kB luciferase reporter, 16 h; inhibition, % at 4 µM; 330,000 tested, 0.33% active; in the data active = inhibition above about 35%
# Jurkat NFkB inh: inhibitors of induced NF-kB luciferase reporter, primary screen, TCR NF-kB activation inhibitor project, cell-based, luminescence, uHTS. inhibition, % at 4 µM. 330,000 tested, 0.53% active. Jurkat, PMA/ionomycin-induced NF-kB luciferase reporter. AID 435003, 2010; in the data active = inhibition above about 50%
# T cruzi repl: inhibitors of intracellular T. cruzi growth, primary screen, luminescence, NIH3T3 host cells; T. cruzi beta-gal in NIH3T3, 90 h; inhibition, % (test concentration not listed); 300,000 tested, 1.4% active; AID 1885, 2009;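 active = mean inhibition across valid replicates above about 55%, limit read from the data; inconclusive = mean below that limit but half or more replicates reach it; inactive = mean below it, under half of replicates reach it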;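 note: signal also drops with host cell toxicity which is not excluded here; 0% = plate median of DMSO wells and 100% = zero luminescence signal; higher percent means less beta-gal luminescence so fewer parasites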
#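 System: Mouse NIH/3T3 fibroblasts infected with β-gal-expressing T. cruzi Tulahuen C4 | Quantity: NIH/3T3 cells, 5,000 per well | Reagent: 5000 reporter trypomastigotes per well | Dosing: Compound pinned at 50 nL/well, DMSO | Schedule: 3 h host attachment, then at least 90 h co-culture | Detection: GalScreen luminescence, 60 min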
# HSF1 activator: HSF-1 activators, primary screen, NIH3T3-HGL cells, MG132 stress, luminescence, single point; NIH3T3-HGL HSF-1 luciferase reporter, 8 h; 100% = twice DMSO control signal; activation, % at 9 µM; 300,000 tested, 1.7% active;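 active = mean replicate activation of at least 50% with a set share of replicates each reaching 50%; inconclusive = only one of those two conditions met; inactive = mean below 50% and too few replicates reaching it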;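 note: 0% = median of the neutral control wells and 100% = twice that signal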
# Numbers without * were called inactive; ? = inconclusive; nt = no result given. Sampled rows, rich in hits. Any-hit rate of the full collection: about 4.8%.
SMILES,HSF1 inhib,GPR7 antag,697 NFkB inh,Jurkat NFkB inh,T cruzi repl,HSF1 activator
N#Cc1ccc(-c2ccc(OCC(O)CN3CCCCC3)cc2)cc1 (stereo not given),0,4,-4,-6,62*,10
O=C(Nc1ccccc1Cl)C1CC(=O)N(Cc2ccco2)C1 (stereo not given),nt,nt,18,12,nt,nt
C/C(=N\NC(=O)c1c(C)nc2ccccn12)c1ccc(N2CCOCC2)cc1,-1,-4,7,-3,-4,8
Cc1cnc(C(=O)NCC(=O)Nc2ccccc2Br)cn1,nt,nt,11,2,nt,nt
O=C(OCC(=O)N1CCCC1)c1ccccc1C(=O)c1ccccc1,nt,nt,-3,3,nt,nt
Cc1nnc(SCC2=C(C(=O)O)N3C(=O)C(NC(=O)c4cccc(F)c4F)C3SC2)s1 (stereo not given),24,-14,-14,3,-10,63*
CC(C)c1ccc2[nH]c(O)c(N=NC(=O)c3cccc(S(=O)(=O)N4CCCCC4)c3)c2c1,4,-8,-4,13,69*,18
O=C(COC(=O)CNC(=O)c1ccccc1)Nc1ccc2c(c1)OCO2,0,-7,0,2,-20,-7
COc1ccc(C2=NCCn3nc4cc([N+](=O)[O-])ccc4c32)cc1,-66*,nt,7,7,-11,-74
Cc1ccc(NC(=O)CCC(=O)c2ccc(F)cc2)cc1Cl,-1,-14,-5,0,10,-8
NC(N)=N/N=C/c1cccc(Cl)c1Cl,-7,4,23,20,55*,4
CCC(=O)Nc1cccc(C(=O)N(Cc2ccccc2)Cc2ccccc2)c1,10,-20,-6,0,21,9
COc1ccccc1C(=O)NC(=Nc1nc2ccccc2o1)NC(=O)c1ccccc1OC,-7,-2,-9,-26,71*,11
Nc1nonc1N/N=C/c1c(O)ccc2ccccc12,26,11,-6,3,-30,62*
Cc1ccc(C(=O)NCCn2cc(SCC(=O)Nc3nnc(C)s3)c3ccccc32)cc1,-47,19*,-70,31,-8,-53
CC(NC(=O)/C(C#N)=C/c1ccc([N+](=O)[O-])o1)c1ccccc1 (stereo not given),-62*,15,-3,13,36,-66
COc1ccc(NC(=O)CN(C)C(=O)c2ccc3c(c2)OCCO3)cc1,3,nt,6,0,1,-9
CCNC(=O)C(=O)Nc1ccc([N+](=O)[O-])cc1,9,-6,14,2,-8,-6
CCOC(=O)c1c(C)n(-c2ccc(C)cc2)c2c(CC(C)=O)c(Br)c(OC)c(O)c12,36,-3,3,3,-2,65*
O=C(N=Nc1c(O)[nH]c2ccccc12)c1cccc(S(=O)(=O)N2CCCCC2)c1,-5,-6,-12,4,13,-10
O=C(Nc1cnn(Cc2c(Cl)cccc2Cl)c1)C(c1ccccc1)c1ccccc1,6,-15,20,-16,55*,-13
CC(=O)C1=C(O)C(=O)N(c2ccc(Br)cn2)C1c1cccc([N+](=O)[O-])c1 (stereo not given),-7,6,-9,-17,-4,6
Cc1cc2oc3c(c(=O)c2cc1C)C(c1ccc(C(C)C)cc1)N(CCCN1CCOCC1)C3=O (stereo not given),33,-6,3,3,2,58*
COc1ccc(Cn2c(=S)[nH]c3cc(C(=O)N4CCN(c5ccccc5)CC4)ccc3c2=O)cc1,2,-3,2,5,6,-3
Clc1cccc(Nc2nc(-c3ccncc3)cs2)c1,17,-17,-51,-87,66*,40
O=[N+]([O-])c1ccc(S(=O)(=O)Nc2ccncc2)cc1,5,-13,16,15,-11,-6
C=CCSc1nc(-c2ccc(OC)cc2)c(C#N)c(=O)n1CC=C,20,-9,nt,nt,29,65*
COc1ccc(N2CCN(c3cc(C)c4ccc(O)cc4n3)CC2)cc1,4,-4,-13,1,4,27
Oc1[nH]c(N=C2N=c3ccccc3=N2)c2ccccc12,196,0,nt,nt,51,288*

# Compound activity deposited in PubChem by several laboratories.
